Measured values: ChEMBL document CHEMBL4689842, “EUbOPEN Chemogenomics Library wave 1” (2021)

Tested on: Fibroblast
Test: Multiplex assay against human fibroblast
Assay type: toxicity, cell-based
How it was run: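 At seeding, live cells were stained with Hoechst33342, BioTracker Green Microtubule Cytoskeleton Dye, MitoTracker Red and Annexin V Alexa Fluor 680. After compound addition they were imaged on a CQ1 microscope at 37°C and 5% CO2, and CellPathfinder machine-learning gating sorted them into Hoechst high-intensity objects or normal cells, with normal cells further split into healthy, pyknosed or fragmented nuclei and pyknosed cells into mitotic or apoptotic. Tubulin, mitochondrial-mass and membrane-permeability phenotypes are given as per cents of cells with healthy nuclei.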

[1] = 12 h, 1 µM, compound concentration 1 uM, replicate 1
[2] = 12 h, 1 µM, compound concentration 1 uM, replicate 2
[3] = 12 h, 10 µM, compound concentration 10 uM, replicate 1
[4] = 12 h, 10 µM, compound concentration 10 uM, replicate 2
[5] = 24 h, 1 µM, compound concentration 1 uM, replicate 1
[6] = 24 h, 1 µM, compound concentration 1 uM, replicate 2
[7] = 24 h, 10 µM, compound concentration 10 uM, replicate 1
[8] = 24 h, 10 µM, compound concentration 10 uM, replicate 2
[9] = 48 h, 1 µM, compound concentration 1 uM, replicate 1
[10] = 48 h, 1 µM, compound concentration 1 uM, replicate 2
[11] = 48 h, 10 µM, compound concentration 10 uM, replicate 1
[12] = 48 h, 10 µM, compound concentration 10 uM, replicate 2

## COC(=O)C1=C(C)NC(C)=C(C(=O)OCCCN2CCC(c3ccccc3)(c3ccccc3)CC2)[C@H]1c1cccc([N+](=O)[O-])c1 [NIGULDIPINE]
[1]
  Population Apoptotic (%): 65%
  Population Fragmented Nuclei (%): 17%
  Population Healthy Nuclei (%): 45%
  Population Hoechst High Intensity Objects (%): 12%
  Population Membrane Permeable-Phenotype (%): 2%
  Population Mitochondria Different-Phenotype (%): 85%
  Population Mitotic Cells (%): 34%
  Population Normal (%): 87%
  Population Pyknosed Nuclei (%): 36%
  Population Tubulin-Different-Phenotype (%): 100%
  Total Cell Count: 99
[2]
  Population Apoptotic (%): 91%
  Population Fragmented Nuclei (%): 6%
  Population Healthy Nuclei (%): 78%
  Population Hoechst High Intensity Objects (%): 9%
  Population Membrane Permeable-Phenotype (%): 66%
  Population Mitochondria Different-Phenotype (%): 100%
  Population Mitotic Cells (%): 8%
  Population Normal (%): 90%
  Population Pyknosed Nuclei (%): 15%
  Total Cell Count: 945
[3]
  Population Apoptotic (%): 65%
  Population Fragmented Nuclei (%): 19%
  Population Healthy Nuclei (%): 10%
  Population Hoechst High Intensity Objects (%): 16%
  Population Membrane Permeable-Phenotype (%): 63%
  Population Mitochondria Different-Phenotype (%): 18%
  Population Mitotic Cells (%): 34%
  Population Normal (%): 83%
  Population Pyknosed Nuclei (%): 69%
  Population Tubulin-Different-Phenotype (%): 72%
  Total Cell Count: 124
[4]
  Population Apoptotic (%): 76%
  Population Fragmented Nuclei (%): 67%
  Population Healthy Nuclei (%): 3%
  Population Hoechst High Intensity Objects (%): 12%
  Population Membrane Permeable-Phenotype (%): 100%
  Population Mitochondria Different-Phenotype (%): 50%
  Population Mitotic Cells (%): 23%
  Population Normal (%): 87%
  Population Pyknosed Nuclei (%): 29%
  Population Tubulin-Different-Phenotype (%): 100%
  Total Cell Count: 87
[5]
  Population Apoptotic (%): 76%
  Population Fragmented Nuclei (%): 25%
  Population Healthy Nuclei (%): 53%
  Population Hoechst High Intensity Objects (%): 13%
  Population Membrane Permeable-Phenotype (%): 7%
  Population Mitochondria Different-Phenotype (%): 85%
  Population Mitotic Cells (%): 23%
  Population Normal (%): 86%
  Population Pyknosed Nuclei (%): 20%
  Population Tubulin-Different-Phenotype (%): 90%
  Total Cell Count: 117
[6]
  Population Apoptotic (%): 77%
  Population Fragmented Nuclei (%): 7%
  Population Healthy Nuclei (%): 65%
  Population Hoechst High Intensity Objects (%): 5%
  Population Membrane Permeable-Phenotype (%): 96%
  Population Mitochondria Different-Phenotype (%): 100%
  Population Mitotic Cells (%): 22%
  Population Normal (%): 94%
  Population Pyknosed Nuclei (%): 27%
  Population Tubulin-Different-Phenotype (%): 100%
  Total Cell Count: 948
[7]
  Population Apoptotic (%): 79%
  Population Fragmented Nuclei (%): 29%
  Population Healthy Nuclei (%): 10%
  Population Hoechst High Intensity Objects (%): 22%
  Population Membrane Permeable-Phenotype (%): 27%
  Population Mitochondria Different-Phenotype (%): 27%
  Population Mitotic Cells (%): 20%
  Population Normal (%): 77%
  Population Pyknosed Nuclei (%): 59%
  Population Tubulin-Different-Phenotype (%): 54%
  Total Cell Count: 135
[8]
  Population Apoptotic (%): 100%
  Population Fragmented Nuclei (%): 40%
  Population Healthy Nuclei (%): 25%
  Population Hoechst High Intensity Objects (%): 11%
  Population Membrane Permeable-Phenotype (%): 100%
  Population Mitochondria Different-Phenotype (%): 100%
  Population Mitotic Cells (%): 0%
  Population Normal (%): 88%
  Population Pyknosed Nuclei (%): 33%
  Population Tubulin-Different-Phenotype (%): 100%
  Total Cell Count: 85
[9]
  Population Apoptotic (%): 80%
  Population Fragmented Nuclei (%): 47%
  Population Healthy Nuclei (%): 44%
  Population Hoechst High Intensity Objects (%): 11%
  Population Membrane Permeable-Phenotype (%): 1%
  Population Mitochondria Different-Phenotype (%): 70%
  Population Mitotic Cells (%): 20%
  Population Normal (%): 88%
  Population Pyknosed Nuclei (%): 7%
  Population Tubulin-Different-Phenotype (%): 80%
  Total Cell Count: 143
[10]
  Population Apoptotic (%): 0%
  Population Fragmented Nuclei (%): 61%
  Population Healthy Nuclei (%): 38%
  Population Hoechst High Intensity Objects (%): 21%
  Population Membrane Permeable-Phenotype (%): 0%
  Population Mitochondria Different-Phenotype (%): 71%
  Population Mitotic Cells (%): 0%
  Population Normal (%): 78%
  Population Pyknosed Nuclei (%): 0%
  Population Tubulin-Different-Phenotype (%): 86%
  Total Cell Count: 126
[11]
  Population Apoptotic (%): 82%
  Population Fragmented Nuclei (%): 48%
  Population Healthy Nuclei (%): 22%
  Population Hoechst High Intensity Objects (%): 28%
  Population Membrane Permeable-Phenotype (%): 31%
  Population Mitochondria Different-Phenotype (%): 22%
  Population Mitotic Cells (%): 17%
  Population Normal (%): 71%
  Population Pyknosed Nuclei (%): 29%
  Population Tubulin-Different-Phenotype (%): 27%
  Total Cell Count: 138
[12]
  Population Apoptotic (%): 90%
  Population Fragmented Nuclei (%): 68%
  Population Healthy Nuclei (%): 17%
  Population Hoechst High Intensity Objects (%): 31%
  Population Membrane Permeable-Phenotype (%): 57%
  Population Mitochondria Different-Phenotype (%): 64%
  Population Mitotic Cells (%): 9%
  Population Normal (%): 68%
  Population Pyknosed Nuclei (%): 13%
  Population Tubulin-Different-Phenotype (%): 21%
  Total Cell Count: 115
